Here are results for one compound from ChEMBL document CHEMBL5543089, “Discovery of a novel, highly potent EZH2 PROTAC degrader for targeting non-canonical oncogenic functions of EZH2” (Eur J Med Chem, 2024).

Series [1] has as its target T1, von Hippel-Lindau disease tumor suppressor/Histone-lysine N-methyltransferase EZH2 (Homo sapiens, UniProt Q15910+P40337). The series is described as follows: PROTAC activity at VHL/EZH2 degradation in MLLr AML cell line human EOL1 cells assessed as protein degradation at 0.5 uM measured after 24 hrs in presence of 5 uM EPZ-6438 by Western blot analysis. The format is cell-based. In a few lines:
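EOL-1 cells were pre-treated for 2 h with MLN4924 (0.05 μM), EPZ-6438 (5 μM) or VHL-1 (5 μM), then given 0.5 μM degrader for 24 h. EZH2 was assessed by Western blot against β-actin. Blots are representative of two biological experiments.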
Target sequence in this assay (P40337 whole entry, looked up): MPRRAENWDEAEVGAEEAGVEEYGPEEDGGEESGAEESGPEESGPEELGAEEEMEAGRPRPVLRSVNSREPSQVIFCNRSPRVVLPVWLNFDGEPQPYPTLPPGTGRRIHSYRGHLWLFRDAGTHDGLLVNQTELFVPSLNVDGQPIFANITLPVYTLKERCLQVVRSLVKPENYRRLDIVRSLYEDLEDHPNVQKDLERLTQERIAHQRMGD
Target sequence in this assay (Q15910 whole entry, looked up): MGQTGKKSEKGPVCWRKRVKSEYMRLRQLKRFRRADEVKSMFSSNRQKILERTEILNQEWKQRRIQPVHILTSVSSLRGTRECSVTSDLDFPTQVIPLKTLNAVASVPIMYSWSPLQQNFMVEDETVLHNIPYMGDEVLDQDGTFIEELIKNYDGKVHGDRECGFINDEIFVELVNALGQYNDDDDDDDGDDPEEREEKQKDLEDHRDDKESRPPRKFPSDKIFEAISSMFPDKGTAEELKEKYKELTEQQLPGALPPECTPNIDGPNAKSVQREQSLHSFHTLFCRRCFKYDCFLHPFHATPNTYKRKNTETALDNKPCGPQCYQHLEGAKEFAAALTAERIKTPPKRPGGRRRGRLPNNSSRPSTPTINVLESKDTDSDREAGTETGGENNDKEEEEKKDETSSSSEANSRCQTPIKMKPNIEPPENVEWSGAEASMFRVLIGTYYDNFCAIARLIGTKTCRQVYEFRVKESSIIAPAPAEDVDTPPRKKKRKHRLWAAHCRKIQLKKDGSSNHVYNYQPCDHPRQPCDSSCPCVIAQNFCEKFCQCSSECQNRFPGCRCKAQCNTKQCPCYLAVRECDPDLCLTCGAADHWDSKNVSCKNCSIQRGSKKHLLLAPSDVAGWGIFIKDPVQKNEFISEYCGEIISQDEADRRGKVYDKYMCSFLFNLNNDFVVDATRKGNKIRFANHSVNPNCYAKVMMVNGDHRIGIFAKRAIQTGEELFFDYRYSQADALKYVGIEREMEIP
(A western blot detects proteins with antibodies after separation by electrophoresis.)

In series [2] the target is T1, von Hippel-Lindau disease tumor suppressor/Histone-lysine N-methyltransferase EZH2. The series is described as follows: PROTAC activity at VHL/EZH2 degradation in human RS4-11 cells assessed as protein degradation at 0.3 uM measured after 24 hrs by Western blot analysis. The series is classed as cell-based. In a few lines:
(§1)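 Cells were seeded at 0.5–2 million per well and treated for 24 h, or for the stated times at 300 nM in the time course. Lysis was in RIPA with protease inhibitors; ~10 μg protein was run on SDS-PAGE and blotted to PVDF. Detection used fluorescent immunoblotting for EZH2, EED and SUZ12, with β-actin as loading control. Blots are representative of two biological experiments.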
Target sequence in this assay (P40337 whole entry, looked up): as the sequence (P40337 whole entry, looked up) above
Target sequence in this assay (Q15910 whole entry, looked up): as the sequence (Q15910 whole entry, looked up) above

Series [3] is described as follows: Plasma concentration in mouse at 50 mg/kg, ip measured after 9 hrs. Particulars: in vivo.
A short description of series [4]: Toxicity in mouse at 50 mg/kg, ip measured after 4 hrs. The series is classed as organism-based. The conditions noted are these: in vivo.
Series [5] has as its target T1, von Hippel-Lindau disease tumor suppressor/Histone-lysine N-methyltransferase EZH2. The series is described as follows: PROTAC activity at VHL/EZH2 degradation in human RS4-11 cells assessed as protein degradation at 0.1 uM measured after 24 hrs by Western blot analysis. The format is cell-based. The gist of the method:
as §1
Target sequence in this assay (P40337 whole entry, looked up): as the sequence (P40337 whole entry, looked up) above
Target sequence in this assay (Q15910 whole entry, looked up): as the sequence (Q15910 whole entry, looked up) above

In series [6] the target is PRMT5/MEP50 complex (Homo sapiens) (UniProt O14744+Q9BQA1). The series is described as follows: Inhibition of human PRMT5/MEP50 assessed as methyltransferase activity using Histone H2A as substrate at 10 uM by radioisotope based MT HotSpot assay relative to control. The series is classed as protein-complex assay. The gist of the method: (§2)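 Radioisotope-based methyltransferase assay (MT HotSpot) run by a contract lab. Compound was tested at 10 μM against a panel of 20 methyltransferases, in duplicate. Values are means ± SD of two replicates.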

Series [7] deals with von Hippel-Lindau disease tumor suppressor/Polycomb protein EED (Homo sapiens) (UniProt O75530+P40337). Description: PROTAC activity at VHL/EED degradation in MLLr AML cell line human EOL1 cells assessed as protein degradation at 1 to 1000 nM measured after 1 to 24 hrs by Western blot analysis. The format is cell-based. The conditions noted are these: dose 1-1000 nM, time 1-24 hrs. In a few lines:
as §1

Series [8] concerns the target Protein arginine N-methyltransferase 6 (Homo sapiens) (UniProt Q96LA8). Description: Inhibition of human PRMT6 assessed as methyltransferase activity using GST-GAR as substrate at 10 uM by radioisotope based MT HotSpot assay relative to control. In a few lines: as §2
For series [9], the target named is Histone-lysine N-methyltransferase, H3 lysine-79 specific (Homo sapiens) (UniProt Q8TEK3). Description: Inhibition of human DOT1L assessed as methyltransferase at 10 uM by radioisotope based MT HotSpot assay relative to control. In a few lines:
as §2

The target in series [10] is T1, von Hippel-Lindau disease tumor suppressor/Histone-lysine N-methyltransferase EZH2. The series is described as follows: PROTAC activity at VHL/EZH2 degradation in hMLLr AML cell line EOL1 cells assessed as protein degradation at 0.1 uM measured after 24 hrs by Western blot analysis. The format is cell-based. In a few lines: as §1
Target sequence in this assay (P40337 whole entry, looked up): as the sequence (P40337 whole entry, looked up) above
Target sequence in this assay (Q15910 whole entry, looked up): as the sequence (Q15910 whole entry, looked up) above
Series [11] addresses von Hippel-Lindau disease tumor suppressor/Polycomb protein SUZ12 (Homo sapiens) (UniProt Q15022+P40337). Description: PROTAC activity at VHL/SUZ12 degradation in MLLr AML cell line human EOL1 cells assessed as protein degradation at 1 to 1000 nM […] measured after 1 to 24 hrs by Western blot analysis. The conditions noted are these: dose 1-1000 nM, time 1-24 hrs. The series is classed as cell-based. In a few lines:
as §1

Series [12] has as its target Histone-lysine N-methyltransferase, H3 lysine-36 specific (Homo sapiens) (UniProt Q96L73). The series is described as follows: Inhibition of human NSD1 assessed as methyltransferase activity using Nucleosomes as substrate at 10 uM by radioisotope based MT HotSpot assay relative to control. In a few lines: as §2
The target in series [13] is T1, von Hippel-Lindau disease tumor suppressor/Histone-lysine N-methyltransferase EZH2. Description: PROTAC activity at VHL/EZH2 degradation in hMLLr AML cell line EOL1 cells assessed as protein degradation measured after 24 hrs by Western blot analysis. The series is classed as cell-based. The gist of the method:
as §1

In series [14] the target is Histone-lysine N-methyltransferase NSD3 (Homo sapiens) (UniProt Q9BZ95). The series is described as follows: Inhibition of human NSD3 assessed as methyltransferase activity using Nucleosomes as substrate at 10 uM by radioisotope based MT HotSpot assay relative to control. The gist of the method: as §2
In series [15] the target is Histone-lysine N-methyltransferase SMYD3 (Homo sapiens) (UniProt Q9H7B4). The series is described as follows: Inhibition of human SMYD3 assessed as methyltransferase activity using MEKK2 as substrate at 10 uM by radioisotope based MT HotSpot assay relative to control. The gist of the method:
as §2

Series [16] deals with Histone-lysine N-methyltransferase NSD2 (Homo sapiens) (UniProt O96028). The series is described as follows: Inhibition of human NSD2 assessed as methyltransferase activity using Nucleosomes as substrate at 10 uM by radioisotope based MT HotSpot assay relative to control. The gist of the method: as §2
The subject of another series is MDA-MB-468. Description: Anti-proliferative activity against human MDA-MB-468 cells assessed as cell growth inhibition measured after 5 days incubation by CCK-8 assay. Particulars: MDA-MB-468, 120 h. The series is classed as functional, cell-based. In a few lines: (§3)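 Cells plated at 3,000–10,000 per well and exposed to serial dilutions for 5 days at 37 °C. CCK-8 (1x) was added for 2–4 h, with absorbance read at 450 nm against a 690 nm reference. IC50 was taken from curve fits. Leukemia lines were grown in RPMI-1640, K562 in IMDM and MDA-MB-468 in DMEM, all with 10 % FBS. Values are means ± SD of two biological experiments (three for BT549 and MDA-MB-468).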
For orientation: Tetrazolium dyes change colour on reduction, which living cells bring about.

Another series is filed under the species Homo sapiens. Description: Inhibition of human PRMT1 assessed as methyltransferase activity using Histone H4 /H4 (1-15)-Biotin as substrate at 10 uM by radioisotope based MT HotSpot assay relative to control. The gist of the method: as §2
The test system of another series is RS4-11. The series is described as follows: Anti-proliferative activity against human RS4-11 cells assessed as cell viability measured after 5 days incubation by CCK-8 assay. The series is classed as functional, cell-based. The conditions noted are these: RS4-11, 120 h. In a few lines: as §3
Series [17] deals with Histone-arginine methyltransferase CARM1 (Homo sapiens) (UniProt Q86X55). The series is described as follows: Inhibition of human PRMT4 assessed as methyltransferase activity using Histone H3 as substrate at 10 uM by radioisotope based MT HotSpot assay relative to control. The gist of the method:
as §2

Series [18] deals with Histone-lysine N-methyltransferase SETD7 (Homo sapiens) (UniProt Q8WTS6). Description: Inhibition of human SET7/9 assessed as methyltransferase activity using Core histone as substrate at 10 uM by radioisotope based MT HotSpot assay relative to control. The gist of the method: as §2
Series [19] addresses Histone-lysine N-methyltransferase 2A (Homo sapiens) (UniProt Q03164). Description: Inhibition of human MLL1 assessed as methyltransferase activity using Nucleosomes as substrate at 10 uM by radioisotope based MT HotSpot assay relative to control. The gist of the method:
as §2

In a further series the test system is BT-549. The series is described as follows: Anti-proliferative activity against human BT-549 cells assessed as cell growth inhibition measured after 5 days incubation by CCK-8 assay. The series is classed as functional, cell-based. Particulars: BT-549, 120 h. The gist of the method: as §3
Series [20] concerns the target T1, von Hippel-Lindau disease tumor suppressor/Histone-lysine N-methyltransferase EZH2. Description: PROTAC activity at VHL/EZH2 degradation in human MV4-11 cells assessed as protein degradation at 0.03 to 0.3 microM measured after 24 hrs by Western blot analysis. The series is classed as cell-based. The conditions noted are these: dose 0.03-0.3 µM. The gist of the method:
as §1
Target sequence in this assay (P40337 whole entry, looked up): as the sequence (P40337 whole entry, looked up) above
Target sequence in this assay (Q15910 whole entry, looked up): as the sequence (Q15910 whole entry, looked up) above

Active and inactive are the calls of the source. The rule behind the calls is not given here. Some results are limits rather than exact numbers.

One may read the inhibition as how much of the control response was suppressed. As usually defined, the DC50 is the concentration giving 50% degradation. For orientation: IC50 means the point on the concentration scale where inhibition reaches its midpoint.

Chain of von Hippel-Lindau disease tumor suppressor/Polycomb protein EED (Homo sapiens) (O75530 2-441 limits assumed): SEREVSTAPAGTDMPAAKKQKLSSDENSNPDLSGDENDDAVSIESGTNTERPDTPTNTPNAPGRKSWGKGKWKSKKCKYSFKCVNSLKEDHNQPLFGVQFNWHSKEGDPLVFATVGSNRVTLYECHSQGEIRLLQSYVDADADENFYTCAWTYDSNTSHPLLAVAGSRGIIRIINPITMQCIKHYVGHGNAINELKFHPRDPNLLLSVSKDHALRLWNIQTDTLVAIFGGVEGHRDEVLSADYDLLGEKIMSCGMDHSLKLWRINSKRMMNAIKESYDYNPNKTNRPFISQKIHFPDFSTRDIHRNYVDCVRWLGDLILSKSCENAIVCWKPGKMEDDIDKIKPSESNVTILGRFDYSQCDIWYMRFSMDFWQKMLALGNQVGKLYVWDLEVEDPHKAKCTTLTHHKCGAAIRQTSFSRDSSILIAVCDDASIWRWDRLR
Chain of von Hippel-Lindau disease tumor suppressor/Polycomb protein EED (Homo sapiens) (P40337 whole entry partner): as the sequence (P40337 whole entry, looked up) above
Chain of Protein arginine N-methyltransferase 6 (Homo sapiens) (Q96LA8 whole entry, looked up): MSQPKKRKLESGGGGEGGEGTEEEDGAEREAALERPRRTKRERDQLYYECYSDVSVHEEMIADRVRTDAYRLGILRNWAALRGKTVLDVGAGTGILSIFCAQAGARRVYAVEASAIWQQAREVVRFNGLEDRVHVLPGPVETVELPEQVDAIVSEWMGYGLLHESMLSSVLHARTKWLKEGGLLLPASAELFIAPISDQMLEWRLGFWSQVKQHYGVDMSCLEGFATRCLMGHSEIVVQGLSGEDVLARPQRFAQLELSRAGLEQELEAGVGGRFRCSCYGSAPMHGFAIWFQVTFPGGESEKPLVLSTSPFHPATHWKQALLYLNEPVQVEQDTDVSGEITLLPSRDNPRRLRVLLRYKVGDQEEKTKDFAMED
Chain of Histone-lysine N-methyltransferase, H3 lysine-36 specific (Homo sapiens) (Q96L73 whole entry): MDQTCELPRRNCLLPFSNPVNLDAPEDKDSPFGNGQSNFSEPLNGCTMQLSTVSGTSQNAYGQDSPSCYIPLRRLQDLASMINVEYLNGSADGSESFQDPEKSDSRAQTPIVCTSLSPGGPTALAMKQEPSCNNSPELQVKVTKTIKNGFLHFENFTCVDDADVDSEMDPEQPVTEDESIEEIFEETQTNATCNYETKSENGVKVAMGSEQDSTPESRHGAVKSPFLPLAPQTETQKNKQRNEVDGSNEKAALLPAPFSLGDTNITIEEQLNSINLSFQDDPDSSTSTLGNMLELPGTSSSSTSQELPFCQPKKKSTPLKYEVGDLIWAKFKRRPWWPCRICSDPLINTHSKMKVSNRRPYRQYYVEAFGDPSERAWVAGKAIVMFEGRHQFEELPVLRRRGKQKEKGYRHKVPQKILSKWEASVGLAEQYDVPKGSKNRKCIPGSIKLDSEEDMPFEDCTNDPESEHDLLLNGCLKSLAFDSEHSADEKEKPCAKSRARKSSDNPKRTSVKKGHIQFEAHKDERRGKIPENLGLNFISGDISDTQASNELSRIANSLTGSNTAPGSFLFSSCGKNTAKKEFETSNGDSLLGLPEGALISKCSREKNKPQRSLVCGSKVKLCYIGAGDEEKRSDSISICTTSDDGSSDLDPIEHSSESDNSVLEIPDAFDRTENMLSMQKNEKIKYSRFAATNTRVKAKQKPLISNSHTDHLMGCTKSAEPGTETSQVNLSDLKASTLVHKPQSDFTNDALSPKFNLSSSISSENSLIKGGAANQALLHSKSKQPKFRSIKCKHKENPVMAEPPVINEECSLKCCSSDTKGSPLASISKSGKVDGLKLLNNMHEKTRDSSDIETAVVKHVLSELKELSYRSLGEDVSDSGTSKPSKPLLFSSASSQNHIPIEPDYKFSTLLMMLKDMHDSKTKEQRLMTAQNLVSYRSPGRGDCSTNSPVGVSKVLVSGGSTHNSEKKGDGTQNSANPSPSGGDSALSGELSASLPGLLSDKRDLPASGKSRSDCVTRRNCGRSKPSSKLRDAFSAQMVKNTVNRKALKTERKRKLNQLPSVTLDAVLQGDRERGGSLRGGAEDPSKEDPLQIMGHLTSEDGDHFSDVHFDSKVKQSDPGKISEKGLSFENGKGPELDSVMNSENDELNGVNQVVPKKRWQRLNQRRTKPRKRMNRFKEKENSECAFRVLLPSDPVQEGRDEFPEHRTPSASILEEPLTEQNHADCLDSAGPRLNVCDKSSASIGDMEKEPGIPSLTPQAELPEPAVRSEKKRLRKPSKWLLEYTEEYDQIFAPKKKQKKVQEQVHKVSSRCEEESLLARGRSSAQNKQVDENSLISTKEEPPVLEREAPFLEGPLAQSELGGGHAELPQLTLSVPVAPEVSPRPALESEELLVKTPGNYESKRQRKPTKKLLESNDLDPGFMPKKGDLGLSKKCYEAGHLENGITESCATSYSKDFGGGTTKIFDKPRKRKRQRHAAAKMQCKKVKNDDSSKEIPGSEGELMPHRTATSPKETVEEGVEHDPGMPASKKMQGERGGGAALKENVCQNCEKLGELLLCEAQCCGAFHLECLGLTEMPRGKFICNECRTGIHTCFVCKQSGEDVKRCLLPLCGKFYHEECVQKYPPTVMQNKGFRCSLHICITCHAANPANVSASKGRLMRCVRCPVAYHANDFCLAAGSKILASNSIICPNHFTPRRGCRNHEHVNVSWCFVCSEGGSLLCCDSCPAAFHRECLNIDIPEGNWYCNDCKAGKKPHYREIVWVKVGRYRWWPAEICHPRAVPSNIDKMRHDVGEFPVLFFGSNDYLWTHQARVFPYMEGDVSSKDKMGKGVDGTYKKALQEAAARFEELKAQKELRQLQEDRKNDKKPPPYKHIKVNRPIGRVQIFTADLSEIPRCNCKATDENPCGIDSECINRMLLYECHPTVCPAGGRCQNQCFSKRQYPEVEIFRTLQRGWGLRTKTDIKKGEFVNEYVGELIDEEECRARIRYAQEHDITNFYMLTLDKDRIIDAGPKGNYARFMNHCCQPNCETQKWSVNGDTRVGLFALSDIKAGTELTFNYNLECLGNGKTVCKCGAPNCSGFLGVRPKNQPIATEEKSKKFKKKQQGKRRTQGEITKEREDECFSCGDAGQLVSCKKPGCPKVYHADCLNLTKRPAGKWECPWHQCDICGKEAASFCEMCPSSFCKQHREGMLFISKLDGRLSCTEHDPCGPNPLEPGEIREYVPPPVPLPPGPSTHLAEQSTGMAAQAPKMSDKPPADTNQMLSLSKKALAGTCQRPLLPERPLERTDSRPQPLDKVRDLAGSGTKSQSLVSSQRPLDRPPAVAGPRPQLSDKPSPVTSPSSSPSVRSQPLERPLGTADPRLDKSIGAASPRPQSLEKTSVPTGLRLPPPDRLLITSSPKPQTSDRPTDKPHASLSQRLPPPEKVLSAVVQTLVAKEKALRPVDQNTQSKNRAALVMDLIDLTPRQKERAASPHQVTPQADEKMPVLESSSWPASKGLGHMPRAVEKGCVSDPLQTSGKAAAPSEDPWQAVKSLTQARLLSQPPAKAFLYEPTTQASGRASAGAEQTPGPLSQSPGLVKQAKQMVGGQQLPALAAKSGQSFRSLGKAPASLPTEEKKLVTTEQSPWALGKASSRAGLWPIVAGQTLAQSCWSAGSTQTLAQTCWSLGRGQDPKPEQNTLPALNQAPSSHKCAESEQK

For `CCN(c1cc(-c2ccc(CN3CCN(CCC(=O)NCCCCCCCCCCC(=O)N[C@H](C(=O)N4C[C@H](O)C[C@H]4C(=O)NCc4ccc(-c5scnc5C)cc4)C(C)(C)C)CC3)cc2)cc(C(=O)NCc2c(C)cc(C)[nH]c2=O)c1C)C1CCOCC1`, the outcome in series [1] was inactive. Besides, the result in series [2], in [5], in series [7] and in series [11] was Active. Besides, the plasma concentration entry in series [3] is given as “Stable”. Besides, the Activity result in series [4] was “Non-Toxic”; in series [10] it was 100%; in series [20], 100%. The inhibition in series [6], in series [8], in series [9], in series [12], in series [14] and in [15] was < 50% each time. Besides, the inhibition (in [16]; in the series filed under Homo sapiens; in [17]; in [18]; in [19]) was < 50% in each case. In addition, the 50% degradation concentration (DC50) in [13] is 34.4 nM. Moreover, the 50% inhibitory concentration (IC50) was found to be 450 nM in the series with MDA-MB-468, 410 nM in the series on RS4-11 and 1450 nM with BT-549.
